mIAP block – mouse IAP inhibition; 0.2% of 330,000 active; AID 2806; purified mouse IAP, CDP-Star luminescence, 30 min; inhibition, % at 10 µM;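 active means inhibition of at least 40% at 10 µM in the primary screen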
mIAP act – increases mouse intestinal alkaline phosphatase activity. muIAP, CDP-Star luminescence, 30 min; stronger effect = higher value; 1 = vehicle-only enzyme signal, 0 = enzyme-free wells. activation factor at 10 µM. 0.24% of 330,000 active. AID 2805;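 active means activation factor of at least 2 at 20 µM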
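also added = chemiluminescent substrate CDP-Star | test system = mouse IAP enzyme | signal = chemiluminescence readout | compound = DMSO-dissolved test compounds | incubation = 30 min at room temperature | benchmarks = DMSO wells, no-enzyme wells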
hIAP act – increases human intestinal alkaline phosphatase activity. P09923. purified human IAP, CDP-Star luminescence, 30 min; stronger effect = higher value; 1 = vehicle-only enzyme, 0 = enzyme-free background. activation factor at 10 µM. 0.16% of 330,000 active;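 active means activation factor of the enzyme at least 2-fold when tested at 20 µM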
Target sequence (P09923 whole entry, looked up): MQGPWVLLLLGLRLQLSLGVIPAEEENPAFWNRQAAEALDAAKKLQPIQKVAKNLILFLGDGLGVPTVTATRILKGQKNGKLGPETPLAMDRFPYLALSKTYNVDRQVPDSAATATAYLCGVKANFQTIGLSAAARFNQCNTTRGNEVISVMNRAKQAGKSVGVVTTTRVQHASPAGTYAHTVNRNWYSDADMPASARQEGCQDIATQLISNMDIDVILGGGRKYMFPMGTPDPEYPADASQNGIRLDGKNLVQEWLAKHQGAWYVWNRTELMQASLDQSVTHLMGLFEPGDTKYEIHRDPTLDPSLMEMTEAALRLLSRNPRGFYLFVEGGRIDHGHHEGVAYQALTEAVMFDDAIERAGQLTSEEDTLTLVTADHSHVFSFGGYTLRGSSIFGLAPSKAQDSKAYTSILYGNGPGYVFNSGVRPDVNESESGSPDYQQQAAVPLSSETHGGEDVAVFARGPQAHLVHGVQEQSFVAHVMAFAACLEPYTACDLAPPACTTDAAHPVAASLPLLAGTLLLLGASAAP
hIAP block – human IAP inhibition; P09923; purified IAP, CDP-Star luminescence, 30 min; inhibition, % at 10 µM; 0.12% of 330,000 active; AID 2544;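 active means inhibition reaching a set limit with compound at 10 µM in the primary screen, cut at about 35% in these data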
bIAP inhibitor – intestinal alkaline phosphatase (bovine) inhibition; inhibition, % at 20 µM; AID 1019; 190,000 tested, under 10 active; purified bovine IAP, CDP-star luminescence, 30 min;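 active means over 50% inhibition of intestinal alkaline phosphatase at 20 µM in the single-dose screen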
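Incubation: 30 min reaction at room temperature / Material: purified bovine intestinal alkaline phosphatase (IAP) enzyme / Input: enzyme at 1/65,000,000 dilution / Dosing: 20 µM single dose / Signal: CDP-star luminescence signal / Reagent: CDP-star chemiluminescent phosphatase substrate, 30 µM final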
bIAP act – intestinal alkaline phosphatase (bovine) activation; purified bovine IAP, CDP-star luminescence, 30 min; stronger effect = higher value; fold of DMSO-control signal, blank-subtracted; AID 1016; activation factor at 20 µM; 0.17% of 200,000 active;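 active means activation factor of 2 or more at 20 µM, a signal rise over negative controls twice the positive control's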
mIAP inh confirm – mouse IAP inhibition confirmation. shares compounds with mIAP block. purified mouse IAP, CDP-Star luminescence, 30 min. inhibition, % at 10 µM. 4.7% of 11,000 active;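 active means inhibition of at least 40% at 10 µM in either of the two replicates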
Large screens that a line does not name were inactive (follow-up assays come after a bar, where shown). A selection: hits, their analogues and other compounds. The true share with any hit is near 0.79%.

Cc1ccc(Nc2nc(-c3ccc(F)cc3)cs2)nc1	none (no result: bIAP inhibitor, bIAP act)
CNC(=O)c1cc2c(=O)n3cccc(C)c3nc2n(C(C)C)c1=N	none
O=C(O)/C=C\c1cc2c(cc1[N+](=O)[O-])OCO2	mIAP block 42 (no result: bIAP inhibitor, bIAP act) | mIAP inh confirm 45
CC(C)(CNC(=O)CNC(=O)c1ccccc1F)N1CCOCC1	none (no result: bIAP inhibitor, bIAP act)
CC(=O)Nc1cccc(N(C)S(C)(=O)=O)c1	none
CCN(CC)C(=O)c1ccc(/C=C/c2c[nH]c3ccccc23)[n+](C)c1	none
COC(=O)c1ccc(NC(=S)NCCc2cccc(C)c2)cc1	none
C#CCOCCOCCOCCNc1nc(N2CCN(C(=O)CCCCCCCCCCNC(=O)[C@H](CCCCN)n3cc(C)nn3)CC2)nc(N2CCN(C(=O)CCCCCCCCCCNC(=O)[C@@H]([C@H](C)CC)n3cc(CCCCCN)nn3)CC2)n1	mIAP act 3 (no result: bIAP inhibitor, bIAP act) | mIAP inh confirm inactive
COc1ccc(CNC(=O)Nc2cccc(C(F)(F)F)c2)cc1OC	mIAP act 2.2 | mIAP inh confirm inactive
Cc1ccc(/C=C/C2=Cc3c(sc(NC(=O)CSc4n[nH]c(N)n4)c3C#N)C(C)(C)C2)o1	mIAP block 47 | mIAP inh confirm 51
O=C(N/C=C/c1ccccc1)Nc1ccc(Cl)cc1	mIAP act 4 | mIAP inh confirm inactive
Cc1sc(-n2c(C)cc(/C=C3\SC(=S)NC3=O)c2C)c(C#N)c1C	mIAP block 49.8 | mIAP inh confirm 63.9
O=C1NC(=Nc2ccccc2)S/C1=C\C=C\c1ccco1	mIAP block 73 | mIAP inh confirm 72
O=c1oc2cc([N+](=O)[O-])ccc2nc1/C=C(O)/C=C/c1ccccc1	mIAP block 69.4 (no result: bIAP inhibitor, bIAP act) | mIAP inh confirm 76.3
C=CCc1cc(Cl)ccc1OC(=O)Nc1cccc(Cl)c1	mIAP act 3.02 (no result: bIAP inhibitor, bIAP act) | mIAP inh confirm inactive
COc1ccccc1[C@H]1C(c2ccccc2)=NN(c2ccccc2)[C@@H]1CO	mIAP act 2.16 (no result: hIAP act, hIAP block, bIAP inhibitor, bIAP act) | mIAP inh confirm inactive
C/C(=N\NC(=O)C1CCCC1)c1ccc(C(C)C)cc1	none (no result: bIAP inhibitor, bIAP act)
O=C(CN1C(=O)c2ccccc2S1(=O)=O)c1ccc(O)c(O)c1	mIAP block 53 (no result: bIAP inhibitor, bIAP act) | mIAP inh confirm 57
CCCCC(=O)NC(=S)NNC(=O)CCc1ccccc1	none (no result: bIAP inhibitor, bIAP act)
N#Cc1c2c(c(NCc3ccco3)n3c1nc1ccccc13)CCC2	mIAP block 50.5 | mIAP inh confirm 57.4
Cc1cc(O)c(C=O)c2c1C(=O)Oc1c(CO)c(O)c3c(c1O2)C(O)OC3=O (stereo not given)	mIAP block 87 | mIAP inh confirm 62
C#CCOCCOCCOCCNc1nc(N2CCN(C(=O)CCCCCCCCCCNC(=O)[C@H]([C@@H](C)CC)n3cc(CCCCCN)nn3)CC2)nc(N2CCN(C(=O)CCCCCCCCCCNC(=O)[C@@H]([C@H](C)O)n3cc(C)nn3)CC2)n1	mIAP act 2.1 (no result: bIAP inhibitor, bIAP act) | mIAP inh confirm inactive
C(=N\C(/N=C/c1ccco1)c1ccco1)/c1ccco1	mIAP block 73 | mIAP inh confirm 75
Fc1ccc2[nH]c3c(NCc4ccccc4)ncnc3c2c1	mIAP act 2.7 (no result: bIAP inhibitor, bIAP act) | mIAP inh confirm inactive
C=C(C)c1cccc(C(C)(C)NC(=O)Nc2ccc(C(N)=O)cc2)c1	mIAP act 2.23 | mIAP inh confirm inactive
c1ccc(-c2csc(NC3CCCCC3)n2)cc1	none (no result: bIAP inhibitor, bIAP act)
Cc1ccc(N2C(=O)/C(=C/c3ccco3)SC2=S)cc1	mIAP block 49 | mIAP inh confirm 60
CC(Cc1ccc(O)c(O)c1)C(C)Cc1ccc(O)c(O)c1 (stereo not given)	mIAP block 58 (no result: bIAP inhibitor, bIAP act) | mIAP inh confirm 51
O=C(CNC(=S)N(CCCN1CCOCC1)Cc1cccs1)NCCN1CCOCC1	none
OCC[C@H]1C[C@@H](O)[C@H](O)[C@]2(CCc3ccccc3O2)O1	none (no result: bIAP inhibitor, bIAP act)
CC(C)OCCCn1c(SC(C)C(=O)NC2CC2)nc2ccccc2c1=O (stereo not given)	none (no result: bIAP inhibitor, bIAP act)
N#Cc1c(N)nc2c(c1-c1ccc3c(c1)OCO3)CCc1ccccc1-2	none
COCCN(C(=O)Cc1cccs1)C(C(=O)NC1CCCC1)c1ccc(OC)c(OC)c1 (stereo not given)	none
CCc1cc(SC#N)cc(CC)c1NC(=O)CCl	none
C#CCOCCOCCOCCNc1nc(N2CCN(C(=O)CCCCCCCCCCNC(=O)[C@H]([C@@H](C)CC)n3cc(CCCCN=C(N)N)nn3)CC2)nc(N2CCN(C(=O)CCCCCCCCCCNC(=O)[C@H]([C@@H](C)CC)n3cc(CCCCN=C(N)N)nn3)CC2)n1	mIAP act 10 (no result: bIAP inhibitor, bIAP act) | mIAP inh confirm inactive
CC(C)c1ccc(C(N)=S)cc1	none
Cc1ccc(OS(=O)(=O)c2ccc(N3C(=O)CCC3=O)cc2)cc1	none (no result: bIAP inhibitor, bIAP act)
COc1ccc(/C=N/N2C(=O)CSC2=S)cc1	mIAP block 47 | mIAP inh confirm 60
C=CCSC1=N/C(=C\C=C\c2ccco2)C(=O)S1	mIAP block 53.1 | mIAP inh confirm 64.6
CCOC(=O)CN1C(=O)/C(=C2\SC(=S)N(NC(=O)c3cccnc3)C2=O)c2ccccc21	mIAP block 52 (no result: bIAP inhibitor, bIAP act) | mIAP inh confirm 53
COc1ccc(-c2nc(CCNC(=O)c3cccs3)cs2)cc1	none
O=C(NCC1CCN(Cc2ccccc2Cl)CC1)Nc1ccccc1F	none (no result: bIAP inhibitor, bIAP act)
CCC1=NN(C(=O)Cc2ccc(OC)c(OC)c2)C(O)(C(F)(F)F)C1 (stereo not given)	none
CN(C)c1ccc(N=Cc2ccco2)cc1	none
CC(=O)c1ccc2c(c1)C1C=CCC1C(C(=O)O)N2 (stereo not given)	mIAP block 47 | mIAP inh confirm 59
CN(CCCS(=O)(=O)[O-])c1ccc(/C=C/c2ccc3ccccc3[n+]2C)cc1	none (no result: bIAP inhibitor, bIAP act)
O=C(Nc1ccc(Cl)cc1)Nc1cc(S(=O)(=O)N2CCOCC2)ccc1N1CCCC1	mIAP act 2.9 | mIAP inh confirm inactive
C=CCn1cc(CN2CCC(C(=O)Nc3cccc(-c4cccc(F)c4)c3)CC2)c(C)n1	mIAP act 2.5 (no result: bIAP inhibitor, bIAP act) | mIAP inh confirm inactive
O=C(N/N=C/c1ccco1)c1cccc(S(=O)(=O)Nc2ccccc2Cl)c1	mIAP block 53.5 | mIAP inh confirm 61.0
O=C(NCc1ccc2c(c1)OCO2)c1cc2c(s1)CSC2	mIAP block 44.9 | mIAP inh confirm 59.1
O=C1CCC([N+](=O)[O-])C(c2ccc(C(F)(F)F)cc2)N1 (stereo not given)	none (no result: bIAP inhibitor, bIAP act)
CCc1ccc(C(C(=O)NCc2ccc(OC)cc2)N(CCOC)C(=O)Cc2cccs2)cc1 (stereo not given)	none
O=C(CC1C(=O)NCCN1Cc1ccccn1)NCCc1ccccc1F (stereo not given)	none (no result: bIAP inhibitor, bIAP act)
COc1ccc(CCNC(=O)c2nn(C)cc2Cl)cc1	none
CC(C)(C)c1ccc(O)c(N=Cc2cc3c(cc2[N+](=O)[O-])OCO3)c1	mIAP block 42 (no result: bIAP inhibitor, bIAP act) | mIAP inh confirm 49
Cc1ccc(NC(=S)NCc2ccccc2)cc1S(=O)(=O)N1CCCCC1	mIAP act 5.8 | mIAP inh confirm inactive
O=C(O)CCN1C(=O)/C(=C\c2ccc(-c3nc4ccccc4s3)o2)SC1=S	mIAP block 53 (no result: bIAP inhibitor) | mIAP inh confirm 62

Screening results: PubChem BioAssay, Sanford-Burnham Center for Chemical Genomics
